Screening results (PubChem BioAssay)
Sampled rows, rich in hits. Any-hit rate of the full collection: about 2.9%.
A3G deaminase = blocks human APOBEC3G single-stranded DNA deamination | 0.28% of 330,000 active | Q9HC16 | inhibition, % at 20 µM | recombinant A3G, ssDNA deamination FAM/TAMRA fluorescence;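 active means inhibition of at least 40% at 20 µM, with no more than 30% in the related APOBEC3A deaminase screen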
ABHD5-PLIN5 inh = blocks binding of human ABHD5 to perilipin-5; inhibition, % at 4 µM; Split G. princeps luciferase complementation, luminescence, 4 h; 0.78% of 360,000 active;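 active means inhibition above the mean inhibition across every tested compound plus 3 SD, cut at about 22% in these data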
NS3 helicase inh = blocks Hepatitis C virus NS3 helicase unwinding | NS3 helicase DNA unwinding, Cy5 molecular beacon fluorescence | inhibition, % at 10.9 µM | 0.56% of 290,000 active | AID 1800;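 active means inhibition above the mean of all tested compounds plus 3 SD, set per campaign, cut at about 35% in these data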
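System: Hepatitis C virus NS3 helicase domain fragment enzyme | Reagent: Annealed dual-labelled DNA beacon duplex, ATP-started | Compound dosing: 10.9 µM single point, 0.8% DMSO | Incubation: 1 h reaction at 25 °C, ATP-initiated | Technique: Cy5 fluorescence | Evaluation: Percent inhibition from t60/t0 fluorescence ratio | Benchmarks: Low DMSO, high thioflavine S at 110 µM | Replication: Singlicate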
HCV core dimer = HCV core protein dimerization inhibition. inhibition, % at 5 µM. AID 1899. TR-FRET GST/Flag-core106 dimerization, 1536-well. 0.33% of 300,000 active;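 active means inhibition above the mean of all tested compounds plus 3 SD, set per screening campaign, cut at about 45% in these data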
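System: GST/Flag-tagged HCV core106 proteins. Incubation: compound-protein-antibody incubation 4 h at 22.5 °C. Technique: HTRF with 340 nm excitation, 617/671 nm emission. Medium: KF-containing HEPES buffer, pH 7.45, DTT, CHAPS, BSA. Read-out: inhibition (%) from 671 over 617 nm ratio. Also added: Eu(K)-anti-GST 90 ng/mL plus XL665-anti-Flag 1 µg/mL.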
PRMT1 FP inh = PRMT1 (human) inhibition, primary screen; recombinant PRMT1, activity-based probe fluorescence polarization; 1.3% of 370,000 active; AID 652257; inhibition, % at 2.79 µM; Q99873;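 active means inhibition above about 21% made by adding two undisclosed values, limit read from the data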
Target sequence (Q99873 whole entry, looked up): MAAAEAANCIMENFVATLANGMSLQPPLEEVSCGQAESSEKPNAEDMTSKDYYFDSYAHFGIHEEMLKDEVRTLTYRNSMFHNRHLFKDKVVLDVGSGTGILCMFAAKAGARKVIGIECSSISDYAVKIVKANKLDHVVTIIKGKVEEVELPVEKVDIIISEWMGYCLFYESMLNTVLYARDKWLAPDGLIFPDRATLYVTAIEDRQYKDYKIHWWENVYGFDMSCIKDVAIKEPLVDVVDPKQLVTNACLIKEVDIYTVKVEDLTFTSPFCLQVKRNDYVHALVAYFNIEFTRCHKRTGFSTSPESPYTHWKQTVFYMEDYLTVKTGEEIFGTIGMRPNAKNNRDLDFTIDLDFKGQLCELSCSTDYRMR
A3A deaminase = blocks human APOBEC3A ssDNA deamination; P31941; 0.41% of 330,000 active; inhibition, % at 20 µM; recombinant A3A, FAM/TAMRA ssDNA deamination fluorescence;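 active means at least 40% inhibition at 20 µM here, with at most 30% in a related deaminase screen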
APOBEC3A confirm = APOBEC3A (human) deaminase inhibition, confirmed. shares compounds with A3A deaminase. recombinant A3A, ssDNA deaminase UDG fluorescence assay. inhibition, % at 20 µM. 63% of 1,400 active;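 active means inhibition reaching a set limit, 80% of the first screen's cutoff, at 20 µM in any replicate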
UDG ctr A3A = inhibits UDG, flagging false APOBEC3A inhibitors; 1,000 tested, under 10 active; AID 504714; shares compounds with A3A deaminase; inhibition, % at 20 µM; UDG counterscreen, FAM/TAMRA uracil oligo fluorescence; call rule not given here
A number is an active result; n = inactive; x = not tested or not shown.

SMILES	A3G deaminase	ABHD5-PLIN5 inh	NS3 helicase inh	HCV core dimer	PRMT1 FP inh	A3A deaminase	APOBEC3A confirm	UDG ctr A3A
COc1cccc(/C=C2/C(=O)NN(c3ccccc3)C2=O)c1	x	n	n	x	n	x	x	x
CN(C)S(=O)(=O)c1ccc(C(=O)NCC[N+]2(C)CCCCCC2)o1	n	n	n	n	n	93	73	n
CSc1ccc(C(O)c2ncc(-c3ccccc3F)[nH]2)cc1 (stereo not drawn)	x	n	x	x	n	x	x	x
COc1cccc2sc(Nc3nc(-c4ccncc4)cs3)nc12	n	n	n	n	n	45	24	n
C[N+]12CCCCC1[C@@H](CO)CCC2 (stereo partly drawn)	n	n	n	n	n	56	71	n
COc1cc(/C=C(/C#N)C(=O)Nc2ccccc2)ccc1OCc1ccc(C(=O)O)cc1	n	n	n	n	n	n	x	x
O=C(O)CCS(=O)(=O)c1cc(Br)cc2c1N(C(=O)C1CC1)CC2	n	n	n	n	n	n	x	x
N#CC1=C(N)OC2=C(CCC/C2=C/c2ccoc2)C1c1ccoc1 (stereo not drawn)	x	x	n	x	x	x	x	x
N#CC1=C(N)Oc2cc(N)ccc2C1c1ccc(Cl)cc1 (stereo not drawn)	n	n	n	n	n	n	x	x
O=C1NC(=S)SC1=C1CCCC1	n	n	n	n	24	62	58	n
O=C(Nc1ccncc1)c1ccc2c(c1)OCCO2	n	n	n	n	n	n	x	x
O=C(COC(=O)c1ccc(F)c(S(=O)(=O)N2CCOCC2)c1)Nc1ccc2[nH]c(=O)[nH]c2c1	n	n	x	x	n	42	42	n
Cc1ccc(C(=O)N2[C@@H]3CN(C)C(=O)[C@@]2(Cc2ccccc2)[C@H]2C(=O)N(Cc4ccccc4)C(=O)[C@@H]32)cc1	x	n	x	x	n	x	x	x
C[C@H](CO)N1C[C@H](C)[C@@H](CN(C)S(=O)(=O)c2ccccc2F)Oc2ncc(Br)cc2C1=O	x	n	x	x	n	x	x	x
CCOC(=O)C1=C(N)Oc2cc(C)[nH]c(=O)c2C1c1ccncc1 (stereo not drawn)	n	n	n	n	n	n	x	x
CCOc1cc(N2CCOCC2)c(OCC)cc1NS(=O)(=O)c1ccc(Cl)s1	n	n	n	n	n	60	n	x
Cc1cccc(CC(=O)N2CCC(N3CCC(C(=O)N4CCOCC4)CC3)CC2)c1	n	n	n	n	n	98	n	n
Cc1ccccc1N1CC(C(=O)Nc2nnc(SCC(=O)Nc3nccs3)s2)CC1=O (stereo not drawn)	n	n	n	n	n	48	n	n
COc1ccccc1/C=C1\SC(=S)N(CC(=O)NC2CCS(=O)(=O)C2)C1=O (stereo not drawn)	n	n	n	n	n	n	x	x
Cc1ccc(C(=O)COC(=O)CN2C(=O)C3C4CCC(C4)C3C2=O)cc1C (stereo not drawn)	n	n	n	x	n	n	x	x
S=C(NCCCN1CCOCC1)NC1CCCC1	n	n	n	n	n	n	x	x
CC(C)C[C@H]1CNC(=S)N1C[C@H]1CCCN1C[C@H](Cc1ccccc1)N1C[C@H](CC(C)C)N(CCc2ccccc2)C1=S	x	n	x	x	n	x	x	x
CCc1ccc[n+](-c2[nH]c(=O)sc2/C=N/N=C(\[O-])c2ccncc2)c1	n	n	n	n	n	n	x	x
COc1ccc(CCNC(=O)CN(C2CCCCC2)S(C)(=O)=O)cc1OC	n	n	n	n	n	44	58	n
CCN(CC)CCOc1ccccc1OC	n	n	n	n	n	n	x	x
CCCCc1ccc(NC(=O)Nc2c(C)n(C)n(-c3ccccc3)c2=O)cc1	n	n	n	n	n	62	n	n
CCN=C1SC(C(=O)Nc2cccc(Cl)c2)CC(=O)N1CC (stereo not drawn)	n	n	n	n	n	n	x	x
Cc1cc(C)n2c(Nc3ccc4c(c3)OCCO4)c(CC(C)C)nc2n1	x	n	x	x	n	x	x	x
COC(=O)C1=C(C)N(Cc2ccccc2)C(=NCCCCO)N[C@H]1CCc1ccccc1	n	n	n	n	n	44	67	n
